# Laboratory results reported in ChEMBL document CHEMBL1146056, “Microwave-accelerated synthesis of P1'-extended HIV-1 protease inhibitors encompassing a tertiary alcohol in the transition-state mimicking scaffold” (J Med Chem, 2006).
# Assays:
# [1] = test system: Human immunodeficiency virus 1; test: Antiviral activity against HIV1 in MT4 cells; assay type: functional, organism-based; settings: Human immunodeficiency virus 1, MT4
# Method in brief: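 HIV-1-infected MT4 cells; antiviral activity reported as EC50 (µM).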
# [2] = molecular target: Human immunodeficiency virus type 1 protease (Human immunodeficiency virus 1, UniProt Q72874); test: Inhibition of HIV1 protease
# MT4 = test: Cytotoxicity against MT4 cells; assay type: functional; settings: Homo sapiens
# Method in brief: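 Cytotoxicity reported as CC50 (µM).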
# [3] = Intrinsic clearance in human liver microsome at 2 uM; assay type: ADME; settings: liver microsomes
# Method in brief: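 Stability in liver microsome homogenate, expressed as intrinsic clearance (Clint, µL/min/mg).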
# [4] = Permeability in Caco-2 cells at 10 uM; assay type: ADME, cell-based; settings: human, read-out: permeability
# Method in brief: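 Caco-2 cell monolayer; membrane permeation expressed as apparent permeability Papp (10^-6 cm/s).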
Structure (SMILES),EC50 [1] [µM],Ki [2] [µM],CC50 (MT4) [µM],microsomal CLint at 2 µM [3] [µL/min/mg],Papp at 10 µM [4] [nm/s]
COC(=O)N[C@H](C(=O)NN(Cc1cccc(C#Cc2cccnc2)c1)C[C@@](O)(Cc1ccccc1)C(=O)N[C@H]1c2ccccc2C[C@H]1O)C(C)(C)C,> 10,0.018,> 10,–,–
COC(=O)N[C@H](C(=O)NN(Cc1ccc(Br)cc1)C[C@@](O)(Cc1ccccc1)C(=O)N[C@H]1c2ccccc2C[C@H]1O)C(C)(C)C,1.1,–,> 10,–,–
COC(=O)N[C@H](C(=O)NN(Cc1ccc(-c2ccccc2)cc1)C[C@@](O)(Cc1ccccc1)C(=O)N[C@H]1c2ccccc2C[C@H]1O)C(C)(C)C,0.7,–,> 10,–,–
COC(=O)N[C@H](C(=O)NN(Cc1cccc(Br)c1)C[C@@](O)(Cc1ccccc1)C(=O)N[C@H]1c2ccccc2C[C@H]1O)C(C)(C)C,3.3,0.018,> 10,–,–
COC(=O)N[C@H](C(=O)NN(Cc1ccc(-c2ccc3c(c2)OCO3)cc1)C[C@@](O)(Cc1ccccc1)C(=O)N[C@H]1c2ccccc2C[C@H]1O)C(C)(C)C,1,0.011,> 10,–,–
COC(=O)N[C@H](C(=O)NN(Cc1cccc(/C=C/c2ccccc2)c1)C[C@@](O)(Cc1ccccc1)C(=O)N[C@H]1c2ccccc2C[C@H]1O)C(C)(C)C,> 10,0.014,> 10,–,–
COC(=O)N[C@H](C(=O)NN(Cc1ccc(-c2cccnc2)cc1)C[C@@](O)(Cc1ccccc1)C(=O)N[C@H]1c2ccccc2C[C@H]1O)C(C)(C)C,0.18,–,> 10,154,330
COC(=O)N[C@H](C(=O)NN(Cc1ccc(/C=C/c2ccccc2)cc1)C[C@@](O)(Cc1ccccc1)C(=O)N[C@H]1c2ccccc2C[C@H]1O)C(C)(C)C,> 10,–,> 10,–,–
COC(=O)N[C@H](C(=O)NN(Cc1ccc(C#Cc2cccnc2)cc1)C[C@@](O)(Cc1ccccc1)C(=O)N[C@H]1c2ccccc2C[C@H]1O)C(C)(C)C,0.75,0.0078,> 10,–,–
COC(=O)N[C@H](C(=O)NN(Cc1ccc(-c2cnccn2)cc1)C[C@@](O)(Cc1ccccc1)C(=O)N[C@H]1c2ccccc2C[C@H]1O)C(C)(C)C,1,0.0021,7.8,–,–
COC(=O)N[C@H](C(=O)NN(Cc1cccc(-c2ccccn2)c1)C[C@@](O)(Cc1ccccc1)C(=O)N[C@H]1c2ccccc2C[C@H]1O)C(C)(C)C,> 10,0.015,4.4,–,–
COC(=O)N[C@H](C(=O)NN(Cc1cccc(-c2cccnc2)c1)C[C@@](O)(Cc1ccccc1)C(=O)N[C@H]1c2ccccc2C[C@H]1O)C(C)(C)C,> 10,0.012,6.8,190,110
COC(=O)N[C@H](C(=O)NN(Cc1ccc(-c2ccncc2)cc1)C[C@@](O)(Cc1ccccc1)C(=O)N[C@H]1c2ccccc2C[C@H]1O)C(C)(C)C,0.22,–,> 10,–,–
COC(=O)N[C@H](C(=O)NN(Cc1ccc(-c2cc3ccccc3s2)cc1)C[C@@](O)(Cc1ccccc1)C(=O)N[C@H]1c2ccccc2C[C@H]1O)C(C)(C)C,> 10,–,> 10,–,–
COC(=O)N[C@H](C(=O)NN(Cc1ccc(-c2ccccn2)cc1)C[C@@](O)(Cc1ccccc1)C(=O)N[C@H]1c2ccccc2C[C@H]1O)C(C)(C)C,0.9,–,> 10,–,–
COC(=O)N[C@H](C(=O)NN(Cc1cccc(C#Cc2ccccn2)c1)C[C@@](O)(Cc1ccccc1)C(=O)N[C@H]1c2ccccc2C[C@H]1O)C(C)(C)C,> 10,0.022,> 10,–,–
COC(=O)N[C@H](C(=O)NN(Cc1ccc(-c2c(C)noc2C)cc1)C[C@@](O)(Cc1ccccc1)C(=O)N[C@H]1c2ccccc2C[C@H]1O)C(C)(C)C,1.1,0.0038,> 10,–,–
COC(=O)N[C@H](C(=O)NN(Cc1cccc(-c2ccncc2)c1)C[C@@](O)(Cc1ccccc1)C(=O)N[C@H]1c2ccccc2C[C@H]1O)C(C)(C)C,2,0.093,> 10,–,–
COC(=O)N[C@H](C(=O)NN(Cc1cccc(-c2ccccc2)c1)C[C@@](O)(Cc1ccccc1)C(=O)N[C@H]1c2ccccc2C[C@H]1O)C(C)(C)C,> 10,0.023,> 10,–,–
COC(=O)N[C@H](C(=O)NN(Cc1cccc(C#Cc2ccccc2)c1)C[C@@](O)(Cc1ccccc1)C(=O)N[C@H]1c2ccccc2C[C@H]1O)C(C)(C)C,> 10,0.023,> 10,–,–
COC(=O)N[C@H](C(=O)NN(Cc1ccc(C#Cc2ccccn2)cc1)C[C@@](O)(Cc1ccccc1)C(=O)N[C@H]1c2ccccc2C[C@H]1O)C(C)(C)C,1,0.009,4.9,–,–
COC(=O)N[C@H](C(=O)NN(Cc1ccc(C#Cc2ccccc2)cc1)C[C@@](O)(Cc1ccccc1)C(=O)N[C@H]1c2ccccc2C[C@H]1O)C(C)(C)C,> 10,0.015,> 10,–,–
